Experimental data published in ChEMBL document CHEMBL4376880, “Developing Inhibitors of the p47phox-p22phox Protein-Protein Interaction by Fragment-Based Drug Discovery” (J Med Chem, 2020).
The source made the active and inactive calls. No cut-off for these calls is given here.

What was measured:
[1] = molecular target: T1, Neutrophil cytosol factor 1 (Homo sapiens, UniProt P14598); assay: Covalent inhibition of recombinant human His-tagged p47phox SH3A-B domain (151 to 285 residues) expressed in Escherichia coli BL21 (DE3) cells interaction with Cy5-p22phox149-162 incubated for 10 mins by fluorescence polarization competition assay
T1 sequence (P14598 whole entry, the tested form may be a part): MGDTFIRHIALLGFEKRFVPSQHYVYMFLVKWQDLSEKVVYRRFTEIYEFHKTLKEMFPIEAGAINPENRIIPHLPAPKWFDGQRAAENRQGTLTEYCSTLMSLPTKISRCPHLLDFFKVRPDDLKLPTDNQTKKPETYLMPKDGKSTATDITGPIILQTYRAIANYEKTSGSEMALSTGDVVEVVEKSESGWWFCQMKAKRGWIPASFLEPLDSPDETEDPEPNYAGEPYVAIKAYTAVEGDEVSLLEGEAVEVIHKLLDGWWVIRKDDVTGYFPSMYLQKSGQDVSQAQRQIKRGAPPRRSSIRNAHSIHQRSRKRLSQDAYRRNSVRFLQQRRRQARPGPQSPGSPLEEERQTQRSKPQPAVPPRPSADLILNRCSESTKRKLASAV

[2] = molecular target: T1, Neutrophil cytosol factor 1; assay: Binding affinity to immobilized recombinant human His-tagged p47phox SH3A-B domain (151 to 285 residues) expressed in Escherichia coli BL21 (DE3) cells assessed as dissociation constant by SPR assay
[3] = molecular target: T1, Neutrophil cytosol factor 1; assay: Covalent inhibition of recombinant human His-tagged p47phox SH3A-B domain (151 to 285 residues) expressed in Escherichia coli BL21 (DE3) cells interaction with Cy5-p22phox149-162 incubated for 10 mins in presence of TCEP by fluorescence polarization competition assay
How it was run: (§1)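 Heterologous competition FP. The compound was titrated as a 12-point two-fold series in duplicate against 1.25 μM p47phox SH3A-B and 5 nM Cy5-p22phox149-162. Buffer was HBS (50 mM Hepes, 150 mM NaCl, 0.005% Tween 20, pH 7.4), with or without TCEP. Incubation was 10 min or 2 h at room temperature before the FP read.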

[4] = molecular target: T1, Neutrophil cytosol factor 1; assay: Ratio of Ki for recombinant human His-tagged p47phox SH3A-B domain (151 to 285 residues) expressed in Escherichia coli BL21 (DE3) cells in presence of TCEP to Ki for recombinant human His-tagged p47phox SH3A-B domain (151 to 285 residues) expressed in Escherichia coli BL21 (DE3) cells by fluorescence polarization competition assay; how it was run: as §1
[5] = molecular target: T1, Neutrophil cytosol factor 1; assay: Covalent inhibition of recombinant human His-tagged p47phox SH3A-B domain (151 to 285 residues) expressed in Escherichia coli BL21 (DE3) cells interaction with Cy5-p22phox149-162 incubated for 2 hrs by fluorescence polarization competition assay; how it was run: as §1
[6] = molecular target: T1, Neutrophil cytosol factor 1; assay: Non-reversible binding affinity to immobilized recombinant human His-tagged p47phox SH3A-B domain (151 to 285 residues) expressed in Escherichia coli BL21 (DE3) cells assessed as slow dissociation rate at 12.5 uM by SPR assay
How it was run: (§2)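 p47phox SH3A-B (residues 151-285) immobilized at 4684 RU by His capture then amine coupling; compound injected at 12.5 μM in HBS pH 7.4 (10 mM Hepes, 150 mM NaCl, 0.005% Tween) at 25 °C. Sensorgrams were blank- and reference-subtracted with DMSO calibration. Complex then exposed to 2 mM TCEP.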

[7] = molecular target: T1, Neutrophil cytosol factor 1; assay: Binding affinity to immobilized recombinant human His-tagged p47phox SH3A-B domain (151 to 285 residues) expressed in Escherichia coli BL21 (DE3) cells at 12.5 uM in presence of TCEP by SPR assay; how it was run: as §2
[8] = molecular target: T1, Neutrophil cytosol factor 1; assay: Binding affinity to recombinant human His-tagged p47phox SH3A-B domain (151 to 285 residues) expressed in Escherichia coli BL21 (DE3) cells assessed as increase in protein molecular weight at 200 uM by ESI/LC-MS analysis
[9] = molecular target: T1, Neutrophil cytosol factor 1; assay: Binding affinity to recombinant human His-tagged p47phox SH3A-B domain (151 to 285 residues) expressed in Escherichia coli BL21 (DE3) cells assessed as protein aggregation by measuring increase in maximum dimensions of the particles by SAXS study analysis
How it was run: (§3)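 His-tag removed by HRV-3C protease. Protein (2-5.6 mg/mL, 130-370 μM final) was buffer-exchanged into 10 mM Hepes, 150 mM NaCl, 4% DMSO, pH 7.4, with 100 or 200 μM compound. Samples were held at 6 °C and measured at room temperature, λ 1.34 Å, q 0.01-0.5 Å−1. Fifteen to twenty 60 s frames were radially averaged, and buffer scattering was subtracted.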

[10] = molecular target: T1, Neutrophil cytosol factor 1; assay: Binding affinity to recombinant human His-tagged p47phox SH3A-B domain (151 to 285 residues) expressed in Escherichia coli BL21 (DE3) cells assessed as protein aggregation by measuring increase in SAXS-derived radius of gyration by SAXS study analysis; how it was run: as §3
[11] = molecular target: T1, Neutrophil cytosol factor 1; assay: Binding affinity to recombinant human His-tagged p47phox SH3A-B domain (151 to 285 residues) expressed in Escherichia coli BL21 (DE3) cells assessed as protein aggregation by measuring increase in concentration-normalized scattering intensity by SAXS study analysis; how it was run: as §3
[12] = molecular target: T1, Neutrophil cytosol factor 1; assay: Binding affinity to recombinant human His-tagged p47phox SH3A-B domain (151 to 285 residues) expressed in Escherichia coli BL21 (DE3) cells assessed as protein aggregation by SAXS study analysis; details: TDE = time-dependent effect; how it was run: as §3
[13] = molecular target: T1, Neutrophil cytosol factor 1; assay: Binding affinity to recombinant human His-tagged 15N-labeled p47phox SH3A-B domain (151 to 285 residues) expressed in Escherichia coli BL21 (DE3) cells assessed as compound interaction with protein at Cys196 in SH3A domain by NMR spectroscopy

Row | SMILES | Ki ([1]; read-out: Ki) [µM] | also measured
1 | Nc1cccc2ncccc12 | > 2000 | 
2 | Cc1cc(N2CCN(C(=O)OC(C)(C)C)CC2)c2ccccc2n1 | > 2000 | 
3 | c1ccc2nc(N3CCNCC3)ccc2c1 [QUIPAZINE] | 1410 | Kd [2]: 420 µM
4 | Nc1ncccn1 | > 2000 | 
5 | COCCNc1ccc2ccccc2n1 | > 2000 | 
6 | Nc1ccc2ccccc2c1 [NAPHTHYLAMINE] | > 2000 | 
7 | CC(=O)Nc1ccc2ccccc2n1 | > 2000 | 
8 | Nc1ccccn1 [2-AMINOPYRIDINE] | > 2000 | 
9 | Cc1cc(N2CCNCC2)nc2ccccc12 | 1070 | 
10 | Nc1cc(Cl)c2ccccc2n1 | > 2000 | 
11 | Oc1ccc2ccccc2n1 | > 2000 | 
12 | Cc1cc(N2CCN(C)CC2)c2ccccc2n1 | > 2000 | 
13 | Nc1ccc2cc(OCC3CCCCC3)ccc2n1 | > 2000 | 
14 | Nc1cc(OCc2ccc(Cl)cc2)c2ccccc2n1 | > 2000 | 
15 | Nc1ccc2cc(OCc3ccccc3)ccc2n1 | > 2000 | 
16 | c1ccc2ncccc2c1 [QUINOLINE] | > 2000 | 
17 | Nc1ccc2cc(-c3ccc(Cl)cc3)ccc2n1 | > 2000 | 

Row | SMILES | Ki ([1]; read-out: Ki) [µM] | also measured
18 | Cc1cc(N)c2ccccc2n1 | 1070 | Kd [2]: 521 µM
19 | OCCOCCNc1ccc2ccccc2n1 | > 2000 | 
20 | Nc1ccc2cc(OCCOCCOCCOCCOc3ccc4nc(N)ccc4c3)ccc2n1 | 32.7 | 
21 | Nc1cc(O)c2ccccc2n1 | > 2000 | 
22 | CN1CCCN(Cc2ccc(CN)cc2)CC1 |  | Ki [1]: Not Active; Kd [2]: 418 µM
23 | NCc1ccc2ccccc2n1 | > 2000 | 
24 | Nc1ccc2cc(OCc3ccc(Cl)cc3)ccc2n1 | > 2000 | 
25 | Nc1ccc2ncccc2c1 | > 2000 | 
26 | c1cc(N2CCNCC2)ccn1 | 302 | 
27 | Cc1ccc2ccccc2n1 [QUINALDINE] | > 2000 | 
28 | Nc1cccc2cccnc12 [8-AMINOQUINOLINE] | > 2000 | 
29 | Nc1ccnc2ccccc12 [QUINOLIN-4-AMINE] | 1520 | Kd [2]: 765 µM
30 | Nc1ccc2cc(COc3ccc(Cl)cc3)ccc2n1 | > 2000 | 
31 | O=c1c2ccccc2[se]n1-c1ccccc1 [EBSELEN] | 63 | Ki [3]: > 300 µM; Ratio Ki [4]: > 10; Ki [5]: 12 µM; Activity [6]: Active; Activity [7]: inactive; Activity [8]: Active; Activity [9]: Active; Activity [10]: Active; Activity [11]: Active; Activity [12]: Tde; Activity [13]: Active
32 | c1ccc2c(N3CCNCC3)cccc2c1 | 1520 | Kd [2]: 366 µM
33 | Nc1ccc2cccc(O)c2n1 | 1380 | 
34 | Nc1cnc2ccccc2c1 | > 2000 | 
